This is an account of results in ChEMBL document CHEMBL3871300, “Synthesis and evaluation of the anti-proliferative activity of diaryl-3-pyrrolin-2-ones and fused analogs” (Bioorg Med Chem Lett, 2017).

A short description of test [1]: Antiproliferative activity against human U937 cells after 48 hrs by MTT assay. It counts as functional, cell-based. As to conditions: U-937, 48 h. A digest of the protocol:
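Human promonocytic U-937 cells exposed to compound for 48 h, then MTT added as an indirect viability read-out via mitochondrial activity. IC50 taken as the concentration reducing viability to 50% of mock-treated cells. Values averaged from at least three independent runs, each with eight replicates, with standard errors; n gives the number of independent runs.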
(In general: Tetrazolium dyes change colour on reduction, which living cells bring about.)

Test [2] is described as follows: Cytotoxicity against human U937 cells assessed as cell viability at antiproliferative IC50 after 48 hrs by trypan exclusion assay. The class given is functional, U-937.

What is called IC50 is the point on the concentration scale where inhibition reaches its midpoint. A higher IC50 goes with a need for much substance. On to `COc1ccc(C2=CC(=O)NC2)cc1OC`, for which, in test [1], the IC50 is > 100 µM.

In turn, `COc1cc(C2=C(c3ccccc3)C(=O)NC2)cc(OC)c1OC` returned a concentration for half-maximal inhibition (IC50) in test [1] of 84 µM.

For the compound `Cn1cc(C2=C(c3ccccc3)CNC2=O)c2ccccc21`, in test [1], the IC50 was > 100 µM.

In turn, `COc1cc(C2=C(c3cn(C)c4ccccc34)C(=O)NC2)cc(OC)c1OC` returned an IC50 in test [1] of 38 µM.

Consider `COc1cc(C2=C(c3ccccc3)CNC2=O)cc(OC)c1OC`, for which, in test [1], half-maximal inhibition (IC50) was put at 33 µM.

In the case of `COc1cc(C2=CC(=O)NC2)cc(OC)c1OC`, the IC50 in test [1] was > 100 µM.

Consider `COc1ccc(C2=C(c3cn(C)c4ccccc34)CNC2=O)cc1OC`, for which, in test [1], the IC50 is > 100 µM.

In test [1], `COc1ccc(C2=C(c3ccc(OC)cc3)C(=O)NC2)cc1` had an IC50 of 13 µM.

Compound `COc1ccc(C2=C(c3ccc(OC)c(OC)c3)C(=O)NC2)cc1OC` registered an IC50 in test [1] of 57 µM.

In the case of `COc1cc2c3c(c4c5ccccc5n(C)c4c2cc1OC)C(=O)NC3`, in test [1], the midpoint of inhibition, the IC50, lay at 48 µM.

Take `Cn1cc(C2=CC(=O)NC2)c2ccccc21`: the IC50 in test [1] was > 100 µM.

In test [1], `COc1cc(C2=C(c3cc(OC)c(OC)c(OC)c3)C(=O)NC2)cc(OC)c1OC` showed an IC50 of 11 µM. In addition, the Activity in test [2] amounted to 51%.

For the compound `COc1cc2c3c(c4cc(OC)c(OC)cc4c2cc1OC)C(=O)NC3`, the half-inhibitory concentration (IC50) in test [1] was > 100 µM.

`COc1ccc(C2=C(c3cn(C)c4ccccc34)C(=O)NC2)cc1OC` had an IC50 in test [1] of 10 µM. The Activity in test [2] was 61%.
